The source of these data is ChEMBL document CHEMBL4028811, “Discovery of 2-substituted 1H-benzo[d]immidazole-4-carboxamide derivatives as novel poly(ADP-ribose)polymerase-1 inhibitors with in vivo anti-tumor activity” (Eur J Med Chem, 2017).

For data set [1], the target named is T1, Poly [ADP-ribose] polymerase 1 (Homo sapiens, UniProt P09874). Kind of data set: Inhibition of recombinant human PARP1 expressed in Escherichia coli BL21(DE3) using sheared DNA as substrate measured after 1 hr in presence of NAD+.
T1 sequence (P09874 whole entry): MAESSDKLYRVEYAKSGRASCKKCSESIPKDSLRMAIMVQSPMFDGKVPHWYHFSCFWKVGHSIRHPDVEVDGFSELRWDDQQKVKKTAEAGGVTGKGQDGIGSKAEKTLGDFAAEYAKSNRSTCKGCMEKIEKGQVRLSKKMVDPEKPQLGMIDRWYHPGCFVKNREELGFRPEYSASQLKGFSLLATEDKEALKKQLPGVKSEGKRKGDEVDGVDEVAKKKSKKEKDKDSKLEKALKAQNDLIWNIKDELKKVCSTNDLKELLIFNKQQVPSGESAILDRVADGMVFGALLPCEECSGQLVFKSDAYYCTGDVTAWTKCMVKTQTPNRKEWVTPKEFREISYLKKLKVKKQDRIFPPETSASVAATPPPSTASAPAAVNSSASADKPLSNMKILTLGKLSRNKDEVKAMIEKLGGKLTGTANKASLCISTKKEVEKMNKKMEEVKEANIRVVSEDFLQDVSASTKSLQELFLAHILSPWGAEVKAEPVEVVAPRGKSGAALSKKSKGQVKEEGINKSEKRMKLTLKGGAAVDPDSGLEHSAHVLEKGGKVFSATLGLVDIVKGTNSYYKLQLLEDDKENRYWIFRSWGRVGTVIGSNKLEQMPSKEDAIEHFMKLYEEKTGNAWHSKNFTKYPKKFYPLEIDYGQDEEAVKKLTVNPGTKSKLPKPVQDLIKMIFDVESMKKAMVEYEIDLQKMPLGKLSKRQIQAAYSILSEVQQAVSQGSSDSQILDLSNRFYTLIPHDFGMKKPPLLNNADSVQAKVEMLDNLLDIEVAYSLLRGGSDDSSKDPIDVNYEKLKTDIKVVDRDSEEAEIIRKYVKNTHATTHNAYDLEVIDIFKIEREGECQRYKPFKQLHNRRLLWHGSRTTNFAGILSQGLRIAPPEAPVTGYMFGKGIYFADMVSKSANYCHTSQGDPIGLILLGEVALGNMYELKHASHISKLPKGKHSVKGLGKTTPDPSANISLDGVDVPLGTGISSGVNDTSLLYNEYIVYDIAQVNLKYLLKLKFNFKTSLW
In data set [2] the target is T1, Poly [ADP-ribose] polymerase 1. Kind of data set: Inhibition of recombinant human PARP1 expressed in Escherichia coli BL21(DE3) using histone as substrate measured after 1 hr in presence of biotinylated NAD+ by ELISA.
Data set [3] concerns the target Poly [ADP-ribose] polymerase 2 (Homo sapiens, UniProt Q9UGN5). Kind of data set: Inhibition of recombinant human PARP2 expressed in Escherichia coli BL21(DE3) using histone as substrate measured after 1 hr in presence of biotinylated NAD+ by ELISA. In a few lines:
(§1)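 Human recombinant PARP2 (and PARP1) expressed and purified, inhibition measured by ELISA, with AZD2281 as positive control. IC50 from concentration–response fitting.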

The species entered for a further data set is Homo sapiens. In words: Selectivity ratio of IC50 for recombinant human PARP2 to IC50 for recombinant human PARP1. In a few lines:
as §1

Data set [4] has as its target T1, Poly [ADP-ribose] polymerase 1. In words: Inhibition of PARP1 in human MX1 cells assessed as potentiation of temozolomide-induced cytotoxicity at 10 uM after 72 hrs by MTT assay relative to temozolomide alone. Format: cell-based. The method, boiled down: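 MX-1 cells seeded at 2000/well and exposed for 72 h to TMZ (0–0.5 mmol/L) with or without PARP inhibitor fixed at 10 μmol/L. Survival read by MTT. PF50 = IC50 of TMZ alone / IC50 of TMZ + inhibitor.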

Data set [5] concerns MX1. Kind of data set: Anti-tumor activity against human MX1 cells xenografted in BALB/c mouse assessed as tumor weight at 50 mg/kg, po administered once daily via gavage for 5 days measured after 11 days (reference value: 4.09 +/- 0.64 g). Format: functional. The method, boiled down: (§2)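 Female athymic BALB/c nude mice, 8–10 weeks old, implanted s.c. with 1×10^6 MX-1 cells in 0.1 mL PBS. Day 6: grouped at 6/group, tumors 100–300 mm³. Oral gavage once daily. TMZ 50 mg/kg/day for 5 days; single-agent test compound 50 mg/kg/day for 10 days; combinations both orally for 5 days. Body weight and tumor volume measured twice weekly; euthanized day 11.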

Data set [6] has as its system MX1. Kind of data set: Anti-tumor activity against human MX1 cells xenografted in BALB/c mouse assessed as tumor growth inhibition at 50 mg/kg, po administered once daily via gavage for 5 days measured after 11 days relative to control. Format: functional. The method, boiled down: as §2
In data set [7] the test system is Mus musculus. In words: Toxicity in BALB/c mouse assessed as change in body weight at 50 mg/kg, po administered once daily via gavage for 5 days measured twice every week up to 11 days (reference value: 5.32 g). Format: organism-based. Conditions: in vivo. The method, boiled down: as §2
Data set [8] concerns MX1. Kind of data set: Anti-tumor activity against human MX1 cells xenografted in BALB/c mouse assessed as tumor weight at 50 mg/kg, po administered once daily via gavage for 5 days measured after 11 days in presence of temozolomide (reference value: 4.09 +/- 0.64 g). Type of data set: functional. The method, boiled down:
as §2

Data set [9] relates to MX1. Kind of data set: Anti-tumor activity against human MX1 cells xenografted in BALB/c mouse assessed as tumor weight at 25 mg/kg, po administered once daily via gavage for 5 days measured after 11 days in presence of temozolomide (reference value: 4.09 +/- 0.64 g). Type of data set: functional. The method, boiled down:
as §2

In data set [10] the test system is MX1. In words: Anti-tumor activity against human MX1 cells xenografted in BALB/c mouse assessed as tumor weight at 50 mg/kg, po administered once daily via gavage for 10 days measured after 11 days (reference value: 4.09 +/- 0.64 g). Format: functional. In a few lines: as §2
The subject of data set [11] is MX1. In words: Anti-tumor activity against human MX1 cells xenografted in BALB/c mouse assessed as tumor growth inhibition at 25 mg/kg, po administered once daily via gavage for 5 days measured after 11 days in presence of temozolomide relative to control. Format: functional. The method, boiled down: as §2
In data set [12] the test system is MX1. In words: Anti-tumor activity against human MX1 cells xenografted in BALB/c mouse assessed as tumor growth inhibition at 50 mg/kg, po administered once daily via gavage for 5 days measured after 11 days in presence of temozolomide relative to control. Format: functional. In a few lines:
as §2

Data set [13] relates to MX1. In words: Anti-tumor activity against human MX1 cells xenografted in BALB/c mouse assessed as tumor growth inhibition at 50 mg/kg, po administered once daily via gavage for 10 days measured after 11 days relative to control. Type of data set: functional. The method, boiled down: as §2
Data set [14] has as its system Mus musculus. Kind of data set: Toxicity in BALB/c mouse assessed as change in body weight at 50 mg/kg, po administered once daily via gavage for 10 days measured twice every week up to 11 days (reference value: 5.32 g). Type of data set: organism-based. As to conditions: in vivo. The method, boiled down:
as §2

Data set [15] has as its system Mus musculus. In words: Toxicity in BALB/c mouse assessed as change in body weight at 50 mg/kg, po administered once daily via gavage for 5 days in presence of temozolomide measured twice every week up to 11 days (reference value: 5.32 g). Format: organism-based. Conditions: in vivo. In a few lines:
as §2

Data set [16] has as its system Mus musculus. In words: Toxicity in BALB/c mouse assessed as change in body weight at 25 mg/kg, po administered once daily via gavage for 5 days in presence of temozolomide measured twice every week up to 11 days (reference value: 5.32 g). Type of data set: organism-based. As to conditions: in vivo. In a few lines:
as §2

Data set [17] relates to MX1. Kind of data set: Anti-tumor activity against human MX1 cells xenografted in BALB/c mouse assessed as tumor growth inhibition at 25 mg/kg, po administered once daily via gavage for 5 days measured after 11 days in presence of temozolomide relative to temozolomide. Type of data set: functional. The method, boiled down:
as §2

The test system of data set [18] is MX1. In words: Anti-tumor activity against human MX1 cells xenografted in BALB/c mouse assessed as tumor growth inhibition at 50 mg/kg, po administered once daily via gavage for 5 days measured after 11 days in presence of temozolomide relative to temozolomide. Type of data set: functional. In a few lines: as §2
The mark [19] stands for this setting: Mus musculus, MX1, po, read-out: TGI.

Chain of Poly [ADP-ribose] polymerase 2 (Q9UGN5 whole entry): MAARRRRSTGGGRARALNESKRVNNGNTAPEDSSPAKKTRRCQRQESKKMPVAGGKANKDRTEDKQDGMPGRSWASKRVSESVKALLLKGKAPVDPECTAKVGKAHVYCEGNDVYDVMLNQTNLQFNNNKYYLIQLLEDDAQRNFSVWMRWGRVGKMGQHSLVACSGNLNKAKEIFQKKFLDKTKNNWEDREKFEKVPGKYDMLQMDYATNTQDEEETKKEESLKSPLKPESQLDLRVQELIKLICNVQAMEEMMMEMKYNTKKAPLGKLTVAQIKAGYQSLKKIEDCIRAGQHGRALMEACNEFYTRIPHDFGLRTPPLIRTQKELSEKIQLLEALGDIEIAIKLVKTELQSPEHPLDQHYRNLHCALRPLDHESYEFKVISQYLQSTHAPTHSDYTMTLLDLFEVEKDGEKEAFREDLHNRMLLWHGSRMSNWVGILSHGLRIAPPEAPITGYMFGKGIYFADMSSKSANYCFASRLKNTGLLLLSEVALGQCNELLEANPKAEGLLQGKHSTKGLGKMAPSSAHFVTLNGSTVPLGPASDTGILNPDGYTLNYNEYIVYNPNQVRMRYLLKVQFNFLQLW

As to `CC(C)(C)OC(=O)N1CCC(N2CCCC(NC(=O)c3nc4c(C(N)=O)cccc4[nH]3)C2)CC1` (stereo unspecified), the IC50 in [1] worked out at 0.818 µM.
On the same count and under the same terms, in the case of `NC(=O)c1cccc2[nH]c(C(=O)NC3CCCN(C4CCCCC4)C3)nc12` (stereo unspecified) it was 0.382 µM; in that of `NC(=O)c1cccc2[nH]c(C(=O)NC3CCCN(C4CCNCC4)C3)nc12` (stereo unspecified), 0.793 µM.
Turning to `NC(=O)c1cc(F)cc2[nH]c(C(=O)N3CCC(N)CC3)nc12`, the IC50 in data set [2] was found to be 0.00276 µM; in data set [3], 0.024 µM. Further, the Ratio IC50 in the data set listed under Homo sapiens was less than 10. Moreover, in data set [4], the PF50 came to 0.98.
As for `Cn1nnc2c(C(N)=O)ncn2c1=O` [TEMOZOLOMIDE], the Activity came to 1.57 g in the data set with MX1 [5] and 0.02 g in the data set on Mus musculus [7]. Further, the T/C with MX1 [6] was determined as 38%. Further, in the data set on MX1 [6] (setting [19]), the inhibition in vivo at 50 mg/kg was 62%.
Regarding `NC(=O)c1cccc2[nH]c(C(=O)NC3CCCNC3)nc12` (stereo unspecified), the IC50 in data set [1] is 0.199 µM.
As for `NC(=O)c1cccc2[nH]c(C(=O)NC3CCN(CC(F)(F)F)CC3)nc12`, the IC50 amounted to 0.034 µM in [2] and 0.1 µM in [3]. In the data set listed under Homo sapiens, the Ratio IC50 is less than 10. The PF50 in data set [4] was found to be 0.93.
Take `NC(=O)c1cccc2[nH]c(C(=O)NC3CCN(C4CCCCC4)C3)nc12` (stereo unspecified): in [1], the IC50 is more than 1 µM.
With `NC(=O)c1cc(F)cc2[nH]c(C(=O)N3CCC(NC4CCCCC4)C3)nc12` (stereo unspecified), the IC50 in data set [2] came to 0.037 µM; in [3], 0.038 µM. Also, the Ratio IC50 in the data set filed under Homo sapiens is less than 10. Further, the PF50 in data set [4] came to 1.71.
For `NC(=O)c1cccc2[nH]c(C(=O)NC3CCNCC3)nc12`, the IC50 in [2] was determined as 0.101 µM. The Ratio IC50 in the data set filed under Homo sapiens is less than 10. Besides, the PF50 in data set [4] was found to be 1.75.
Take `CC(C)(C)OC(=O)N1CCC(NC(=O)c2nc3c(C(N)=O)cccc3[nH]2)C1` (stereo unspecified): in data set [1], the 50% inhibitory concentration (IC50) came out at 1.81 µM.
With `CC(C)(C)CN1CCC(NC(=O)c2nc3c(C(N)=O)cc(F)cc3[nH]2)CC1`, the IC50 in [2] was determined as 0.017 µM; in data set [3] it was 0.074 µM. For the same compound, the Activity in the data set with MX1 [8] was 0.5 g; in the data set with MX1 [9], 1.47 g; with MX1 [10] it was 3.73 g; with Mus musculus [14], 5 g; in the data set on Mus musculus [15], -0.79 g; with Mus musculus [16], 0.23 g. In addition, the Ratio IC50 in the data set listed under Homo sapiens was less than 10. In data set [4], the PF50 came to 7.1. The T/C was 36% in the data set with MX1 [11]; 12% with MX1 [12]; 91% in the data set with MX1 [13]; 94% with MX1 [17]; 32% in the data set on MX1 [18]. For the same compound, the inhibition in vivo at 25 mg/kg in the data set on MX1 [11] (setting [19]) was found to be 64%; with MX1 [17] (setting [19]), 6%. Also, the inhibition in vivo at 50 mg/kg with MX1 [12] (setting [19]) worked out at 88%; with MX1 [13] (setting [19]), 9%; in the data set on MX1 [18] (setting [19]), 68%.
Take `NC(=O)c1cccc2[nH]c(C(=O)NC3CCN(CC4CC4)CC3)nc12`: the concentration for half-maximal inhibition (IC50) came to 0.108 µM in [2] and 0.13 µM in data set [3]. Further, in the data set listed under Homo sapiens, the Ratio IC50 is less than 10. Besides, the PF50 in [4] was 3.53.
For `NC(=O)c1cccc2[nH]c(C(=O)N3CCC(NC4CCCCC4)C3)nc12` (stereo unspecified) the same measures were 0.075 µM, 0.091 µM, less than 10 and 4.17.
Turning to `NC(=O)c1cccc2[nH]c(C(=O)NC3CCNC3)nc12` (stereo unspecified), in [1], the IC50 worked out at 0.343 µM.
Take `NC(=O)c1cccc2[nH]c(C(=O)N3CCC(N)C3)nc12` (stereo unspecified): the IC50 in data set [2] came out at 0.015 µM; in data set [3] it was 0.048 µM. Further, the Ratio IC50 in the data set filed under Homo sapiens was less than 10. In addition, the PF50 in data set [4] is 1.98.
In the case of `CCCNC1CCN(C(=O)c2nc3c(C(N)=O)cccc3[nH]2)C1` (stereo unspecified), the results for the IC50 in data set [2] and in [3] were 0.079 µM and 0.075 µM, respectively. Besides, the Ratio IC50 in the data set listed under Homo sapiens is less than 10. Further, in [4], the PF50 was 1.54.
With `CC(C)(C)OC(=O)N1CCCC(NC(=O)c2nc3c(C(N)=O)cccc3[nH]2)C1` (stereo unspecified), the IC50 in data set [1] came out at 1.15 µM.
For the compound `NC(=O)c1cc(F)cc2[nH]c(C(=O)N3CCC(N)C3)nc12` (stereo unspecified), the IC50 in data set [2] came out at 0.012 µM; in [3], 0.019 µM. Also, in the data set listed under Homo sapiens, the Ratio IC50 is less than 10. In [4], the PF50 was 1.07.
For `NC(=O)c1cccc2[nH]c(C(=O)N3CCC(N)CC3)nc12` the same measures were 0.029 µM, 0.073 µM, less than 10 and 1.99.
As for `CC(C)CCN1CCCC(NC(=O)c2nc3c(C(N)=O)cccc3[nH]2)C1` (stereo unspecified), the IC50 in data set [1] stood at 0.708 µM.
Regarding `NC(=O)c1cc(F)cc2[nH]c(C(=O)N3CCC(NC4CCCCC4)CC3)nc12`, the IC50 in data set [2] was 0.00754 µM; in data set [3], 0.034 µM. Further, the Ratio IC50 in the data set filed under Homo sapiens was less than 10. For the same compound, the PF50 in data set [4] came to 0.71.
